Reference: ChEMBL document CHEMBL1153409, “The identification of novel PLC-gamma inhibitors using virtual high throughput screening” (Bioorg Med Chem, 2009)
Activity calls are given as the source filed them. No cut-off for these calls is given here.

Tests used:
[1] = target: T1, 1-phosphatidylinositol 4,5-bisphosphate phosphodiesterase gamma-2 (Homo sapiens) (UniProt P16885); experiment: Inhibition of recombinant phospholipase C gamma2 expressed in baculovirus infected Sf9 cells at 50 uM using [3H]PIP2 by flashplate biochemical assay
T1 sequence (whole entry): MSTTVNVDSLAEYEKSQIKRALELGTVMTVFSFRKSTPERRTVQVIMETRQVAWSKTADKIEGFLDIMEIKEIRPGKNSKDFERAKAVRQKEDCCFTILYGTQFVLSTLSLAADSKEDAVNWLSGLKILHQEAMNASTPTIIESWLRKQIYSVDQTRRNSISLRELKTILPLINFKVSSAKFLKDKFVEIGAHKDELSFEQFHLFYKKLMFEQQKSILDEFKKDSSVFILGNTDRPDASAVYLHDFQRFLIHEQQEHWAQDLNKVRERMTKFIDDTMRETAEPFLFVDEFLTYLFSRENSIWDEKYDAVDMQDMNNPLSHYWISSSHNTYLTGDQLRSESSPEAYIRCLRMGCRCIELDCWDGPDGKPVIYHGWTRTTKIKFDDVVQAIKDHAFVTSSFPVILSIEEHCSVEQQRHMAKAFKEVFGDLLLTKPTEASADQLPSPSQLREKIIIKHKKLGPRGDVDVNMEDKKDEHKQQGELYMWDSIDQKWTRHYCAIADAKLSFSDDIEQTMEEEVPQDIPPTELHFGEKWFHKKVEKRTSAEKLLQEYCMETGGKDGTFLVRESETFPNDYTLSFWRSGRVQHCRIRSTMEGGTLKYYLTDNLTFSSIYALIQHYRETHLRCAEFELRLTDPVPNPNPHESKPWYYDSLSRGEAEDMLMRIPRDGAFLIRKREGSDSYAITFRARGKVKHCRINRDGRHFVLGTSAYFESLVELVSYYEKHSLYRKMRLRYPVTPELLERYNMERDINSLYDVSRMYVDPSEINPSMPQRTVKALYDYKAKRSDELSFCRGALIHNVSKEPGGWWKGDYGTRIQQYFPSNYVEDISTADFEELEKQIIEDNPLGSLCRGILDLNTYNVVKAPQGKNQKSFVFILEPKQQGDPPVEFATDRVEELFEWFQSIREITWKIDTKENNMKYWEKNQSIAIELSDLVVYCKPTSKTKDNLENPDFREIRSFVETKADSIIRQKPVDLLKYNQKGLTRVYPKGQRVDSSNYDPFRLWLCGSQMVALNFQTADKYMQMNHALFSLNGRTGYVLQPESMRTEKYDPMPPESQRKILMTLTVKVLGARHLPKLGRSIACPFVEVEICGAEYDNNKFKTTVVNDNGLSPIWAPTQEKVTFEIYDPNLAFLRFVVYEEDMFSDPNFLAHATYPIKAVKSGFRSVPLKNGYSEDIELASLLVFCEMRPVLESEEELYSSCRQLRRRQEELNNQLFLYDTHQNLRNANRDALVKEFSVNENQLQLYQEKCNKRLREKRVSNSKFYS
How it was run: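 3H-PIP2 Flashplate assay with His-tagged full-length PLC-γ2 from infected Sf-9 cells. Substrate-coated wells (0.1 µCi/well) incubated with enzyme and compound in Tris/NaCl/CaCl2/EGTA/spermine/deoxycholate buffer, pH 7.4, 5% DMSO, room temperature, typically 30 min. Percent inhibition at 50 µM from two measurements, based on CPM versus control wells.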

[2] = target: T1, 1-phosphatidylinositol 4,5-bisphosphate phosphodiesterase gamma-2 (Homo sapiens); experiment: Inhibition of phospholipase C gamma2 in human A431 cells assessed as reduction of calcium release after 45 mins by FLIPR assay; format: cell-based; conditions: A-431
How it was run: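 A431 squamous carcinoma cells seeded at 4 × 10^5 per well and kept overnight at 37 °C, 5% CO2. Medium replaced with doubling dilutions of compound in HBSS starting at 100 µM. Calcium 3 dye added with probenecid (2.5 mM final), 45 min at 37 °C, then calcium release read by FLIPR at 37 °C.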

[3] = target: T2, 1-phosphatidylinositol 4,5-bisphosphate phosphodiesterase gamma-2 (Homo sapiens, UniProt P16885); experiment: Inhibition of recombinant phospholipase C gamma2 expressed in baculovirus infected Sf9 cells using [3H]PIP2 by flashplate biochemical assay
T2 sequence (P16885 whole entry): T1 sequence (whole entry)
How it was run: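 Full-length His-tagged PLC-γ2 from baculovirus-infected Sf-9 cells, purified by Talon IMAC. Plates coated 24 h at room temperature with 3H-PIP2 (0.1 µCi/well); enzyme plus inhibitor in 50 mM Tris-HCl, 200 mM NaCl, 100 µM CaCl2, 100 µM EGTA, 100 µM spermine, 0.5 mM deoxycholate, pH 7.4, 5% v/v DMSO final. Scintillation signal loss read at room temperature, typically 30 min; CPM compared with control wells.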

[4] = target: T1, 1-phosphatidylinositol 4,5-bisphosphate phosphodiesterase gamma-2 (Homo sapiens); experiment: Inhibition of phospholipase C gamma2 in human A431 cells assessed as reduction of calcium release at 50 uM after 45 mins by FLIPR assay; format: cell-based; conditions: A-431
How it was run: (§1)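 A431 cells seeded overnight at 4 × 10^5 per well, then given compound in HBSS. Calcium 3 dye with 2.5 mM probenecid, 45 min at 37 °C, FLIPR read at 37 °C. Scoring was semi-quantitative: any decrease in calcium release at 50 µM scored +, at 25 µM ++.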

[5] = target: T1, 1-phosphatidylinositol 4,5-bisphosphate phosphodiesterase gamma-2 (Homo sapiens); experiment: Inhibition of phospholipase C gamma2 in human A431 cells assessed as reduction of calcium release at 25 uM after 45 mins by FLIPR assay; format: cell-based; conditions: A-431; how it was run: as §1

O=C1C2Nc3ccc(Br)cc3C2N=CN1CCc1ccccc1 (centres undefined)
inhibition [1]: 100% | GC50 [2]: inactive

CCCc1nnc(NC(=O)c2cc([N+](=O)[O-])cc([N+](=O)[O-])c2)s1
inhibition [1]: 100% | GC50 [2]: inactive

O=C(NC(=O)c1ccccc1Cl)Nc1ccc2c(c1)S(=O)(=O)C=C2
IC50 [3]: 9.5 µM | GC50 [2]: inactive

Nc1c(C(=O)Nc2cccc(F)c2)sc2nc(-c3ccc(F)cc3)ccc12
inhibition [1]: 100% | Decrease in calcium release (active/inactive call) [4]: Active

O=C1C2Nc3ccc(Br)cc3C2N=CN1CCC1=CCCCC1 (centres undefined)
inhibition [1]: 100% | GC50 [2]: inactive

Cc1ccc(NC(=O)c2sc3nc4c(cc3c2N)C(=O)CCC4)cc1Cl
inhibition [1]: 100% | GC50 [2]: inactive

Cc1ccc(/C=C2\C(=O)NC(=O)N(c3ccc(Cl)cc3)C2=O)s1
inhibition [1]: 6% | GC50 [2]: 5 µM

O=c1/c(=C/c2ccncc2)sc2n1CN(c1ccc(Cl)cc1)CN=2
inhibition [1]: 100% | GC50 [2]: 15 µM

Nc1c(C(=O)Nc2cccc(Cl)c2)sc2nc3c(cc12)C(=O)CCC3
inhibition [1]: 100% | GC50 [2]: inactive

Nc1c(C(=O)Nc2cccc(Cl)c2)sc2nc(-c3cccs3)ccc12
inhibition [1]: 100% | Decrease in calcium release (active/inactive call) [4]: Active

COc1ccc(Cl)cc1C(=O)Nc1nc2ccc([N+](=O)[O-])cc2s1
inhibition [1]: 100% | Calcium release inhibition activity at 25 uM [5]: Active

N#Cc1ccc(/C=C2/N=C(c3ccccc3)OC2=O)cc1
IC50 [3]: 2 µM | GC50 [2]: inactive

O=C1C2Nc3ccc(Br)cc3C2N=CN1CCc1ccc(F)cc1 (centres undefined)
inhibition [1]: 100% | GC50 [2]: inactive

Cc1ccc(NC(=O)c2sc3nc4c(cc3c2N)C(=O)CCC4)cc1
inhibition [1]: 100% | GC50 [2]: inactive

O=C1OC(c2ccc([N+](=O)[O-])cc2)=N/C1=C/c1cccs1
IC50 [3]: 12 µM | Decrease in calcium release (active/inactive call) [4]: Active

O=C(NCCc1ccccc1)c1cc2cccc([N+](=O)[O-])c2[nH]1
IC50 [3]: 1 µM | GC50 [2]: 15 µM

O=C(Nc1ccc2oc(=O)ccc2c1)c1ccc(-c2cccc(Cl)c2)o1
inhibition [1]: 100% | Calcium release inhibition activity at 25 uM [5]: Active

O=C(Nc1cccc(Cl)c1)Nc1nnc(-c2ccc3c(c2)OCO3)s1
inhibition [1]: 85% | Decrease in calcium release (active/inactive call) [4]: Active

O=C(Nc1ccc(S(=O)(=O)Nc2nccs2)cc1)c1cccs1
inhibition [1]: 82% | GC50 [2]: inactive

COc1ccc(-c2nnc(NC(=O)c3cccs3)s2)cc1
inhibition [1]: 100% | GC50 [2]: inactive

CCCOc1ccc(-c2nnc(NC(=O)c3cccs3)s2)cc1
inhibition [1]: 67% | GC50 [2]: inactive

CCOc1ccc2c(c1)C1N=CN(Cc3ccccc3)C(=O)C1N2 (centres undefined)
inhibition [1]: 89% | GC50 [2]: inactive

O=[N+]([O-])c1cc(-c2nc(-c3ccccn3)no2)cs1
IC50 [3]: 2 µM | GC50 [2]: inactive

COc1ccc2c(c1)C1N=CN(CCc3c[nH]c4ccccc34)C(=O)C1N2 (centres undefined)
inhibition [1]: 89% | Decrease in calcium release (active/inactive call) [4]: Active

Clc1cccc(-c2nc(-c3ccc(-c4ccon4)s3)no2)c1
IC50 [3]: 1 µM | GC50 [2]: inactive

O=C1NN(c2ccccc2)C(=O)/C1=C/c1coc2ccc(Cl)cc2c1=O
inhibition [1]: 27% | GC50 [2]: 18 µM

O=C(Nc1nc2ccccc2c(=O)s1)c1ccc(Cl)cc1
IC50 [3]: 2 µM | GC50 [2]: inactive

O=S(=O)(Oc1ccc(-c2cnc3ccccc3n2)cc1)c1ccccc1
inhibition [1]: 100% | Calcium release inhibition activity at 25 uM [5]: Active

COc1ccc(S(=O)(=O)n2ccc(-c3ccc4c(c3)CCC(C)(C)O4)n2)cc1
IC50 [3]: 3 µM | GC50 [2]: 30 µM

CC(=O)c1ccc(Nc2nnc(-c3ccncc3)s2)cc1
inhibition [1]: 100% | Calcium release inhibition activity at 25 uM [5]: Active

Cc1ccc(S(=O)(=O)NC2=NC(=O)/C(=C\c3ccccc3)S2)cc1
inhibition [1]: 82% | GC50 [2]: 15 µM

Cc1ccc2c(c1)N/C(=C\C(=O)c1ccc(Cl)cc1)C(=O)O2
inhibition [1]: 100% | GC50 [2]: 22 µM

COc1ccc2[nH]c(C(=O)Nc3nc4ccccc4s3)cc2c1
IC50 [3]: 5 µM | GC50 [2]: inactive

O=c1/c(=C/c2ccccc2[N+](=O)[O-])sc2nc(-c3ccc(F)cc3)nn12
inhibition [1]: 100% | GC50 [2]: 15 µM

COc1ccc(-c2cc3nnc(-c4ccccc4)nc3s2)cc1
IC50 [3]: 4 µM | GC50 [2]: inactive

O=C(Nc1ccc(Cl)cc1)c1cc2cccc([N+](=O)[O-])c2[nH]1
IC50 [3]: 1 µM | GC50 [2]: inactive

O=C(Nc1ccccc1)Nc1nnc(-c2cccs2)s1
inhibition [1]: 100% | GC50 [2]: inactive
